≈ marks a conversion by molar mass, not a printed value.

The test system of series [1] is Plasmodium falciparum. Put plainly: Antiplasmodial activity against multidrug-sensitive Plasmodium falciparum NF54 by [3H]-hypoxanthine incorporation assay. The format is functional, organism-based. In a few lines:
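IC50 against P. falciparum NF54 was run with chloroquine and artesunate as reference drugs in every experiment. Values are the mean of at least 2 independent experiments.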

Series [2] can be described thus: Solubility of the compound in 0.01 M HCl at pH 2. The format is physicochemical. In a few lines:
(§1)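 Solubility was measured by a scaled-down shake flask method.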

The nature of series [3]: Solubility of the compound in phosphate buffer at pH 6.5. The format is physicochemical. In a few lines: as §1
The nature of series [4]: Metabolic stability of the compound in human liver microsomes at 0.1 uM after 30 mins by LC-MS/MS analysis. The format is ADME. The conditions noted are these: read-out: Stability. The procedure, abridged: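 A one-point microsomal stability assay was used, expressed as the percentage of parent compound remaining after 30 min incubation.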
In general terms: Microsomes from liver hold many membrane-bound enzymes, among them those of drug oxidation.

The test system of series [5] is Vero. Put plainly: Cytotoxicity against African green monkey Vero cells after 48 hrs by MTT assay. The format is cell-based. The conditions noted are these: chlorocebus sabaeus. On the technique in general: Tetrazolium dyes change colour on reduction, which living cells bring about.
Series [6] in a line: Selectivity index ratio of IC50 for African green monkey Vero cells to IC50 for Plasmodium falciparum NF54. The format is functional.
Series [7] relates to Mus musculus. Put plainly: Acute toxicity in GFP-transfected Plasmodium berghei ANKA infected NMRI mouse at 50 mg/kg, po qd for 4 days. The format is organism-based. The conditions noted are these: in vivo, 96 h. The procedure, abridged: (§2)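 P. berghei-infected mice dosed orally at 50 mg/kg once daily for 4 days. Compound was dissolved or suspended in a standard non-solubilizing HPMC suspension vehicle. Mice were watched for acute toxicity after dosing. Parasitemia reduction was calculated against untreated infected controls, and survival was recorded as mean survival time in days.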

Series [8] has as its system Mus musculus. Put plainly: Dose normalized AUC (0 to 5 hrs) in BALB/C mouse at 50 mg/kg, po. The format is ADME, organism-based. The conditions noted are these: in vivo.
Series [9] in a line: Cmax in BALB/C mouse at 50 mg/kg, po. The format is ADME, organism-based. Also on record: dose 50 mg/kg, route oral. To be noted: in vivo.
Series [10] is described as follows: AUC (0 to 24 hrs) in BALB/C mouse at 50 mg/kg, po. The conditions noted are these: in vivo. Also on record: time < 24 hr, dose 50 mg/kg, route oral. The format is ADME, organism-based.
For series [11], the system named is Plasmodium berghei. Put plainly: Antimalarial activity against GFP-transfected Plasmodium berghei ANKA infected in NMRI mouse assessed as mean survival time at 50 mg/kg, po qd for 4 days by flow cytometry analysis. The format is functional. The procedure, abridged:
as §2
(Flow cytometry measures light scatter and fluorescence of single cells or particles in a stream.)

In series [12] the test system is Plasmodium berghei. Put plainly: Antimalarial activity against GFP-transfected Plasmodium berghei ANKA infected in NMRI mouse assessed as reduction of parasitemia in blood at 50 mg/kg, po qd for 4 days by flow cytometry analysis. Also on record: scale not given: the % may be the effect or the level left. The format is functional. The procedure, abridged: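 In P. berghei-infected mice, compound was dissolved or suspended in a standard non-solubilizing HPMC suspension vehicle and given orally once daily for 4 days (4 × 50 mg/kg). Parasitemia reduction was expressed as % relative to untreated control mice. Mean survival time in days was also recorded.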

The subject of series [13] is Plasmodium falciparum. Put plainly: Antiplasmodial activity against multidrug-resistant Plasmodium falciparum K1 by [3H]-hypoxanthine incorporation assay. The format is functional, organism-based. In a few lines: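 In vitro IC50 against the multidrug-resistant K1 strain of P. falciparum. Chloroquine and artesunate were run as reference drugs in every experiment. Values are means of ≥2 independent experiments.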

The nature of series [14]: Partition coefficient, log D of the compound at pH 7.4 by HPLC chromatographic method. To be noted: octanol/water. The format is physicochemical. The procedure, abridged:
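logD was estimated by HPLC-DAD-MS.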

Series [15] in a line: Degradation half-life in human liver microsomes at 0.1 uM by LC-MS/MS analysis. The format is ADME.
Series [16] in a line: Intrinsic clearance in human liver microsomes assessed per mg of protein at 0.1 uM by LC-MS/MS analysis. The format is ADME. To be noted: read-out: CLH.
Series [17] has as its target Voltage-gated inwardly rectifying potassium channel KCNH2 (Homo sapiens, UniProt Q12809). Put plainly: Inhibition of human ERG expressed in CHO cells by patch clamp electrophysiology assay. The format is cell-based.

Chain of Voltage-gated inwardly rectifying potassium channel KCNH2 (Q12809 whole entry): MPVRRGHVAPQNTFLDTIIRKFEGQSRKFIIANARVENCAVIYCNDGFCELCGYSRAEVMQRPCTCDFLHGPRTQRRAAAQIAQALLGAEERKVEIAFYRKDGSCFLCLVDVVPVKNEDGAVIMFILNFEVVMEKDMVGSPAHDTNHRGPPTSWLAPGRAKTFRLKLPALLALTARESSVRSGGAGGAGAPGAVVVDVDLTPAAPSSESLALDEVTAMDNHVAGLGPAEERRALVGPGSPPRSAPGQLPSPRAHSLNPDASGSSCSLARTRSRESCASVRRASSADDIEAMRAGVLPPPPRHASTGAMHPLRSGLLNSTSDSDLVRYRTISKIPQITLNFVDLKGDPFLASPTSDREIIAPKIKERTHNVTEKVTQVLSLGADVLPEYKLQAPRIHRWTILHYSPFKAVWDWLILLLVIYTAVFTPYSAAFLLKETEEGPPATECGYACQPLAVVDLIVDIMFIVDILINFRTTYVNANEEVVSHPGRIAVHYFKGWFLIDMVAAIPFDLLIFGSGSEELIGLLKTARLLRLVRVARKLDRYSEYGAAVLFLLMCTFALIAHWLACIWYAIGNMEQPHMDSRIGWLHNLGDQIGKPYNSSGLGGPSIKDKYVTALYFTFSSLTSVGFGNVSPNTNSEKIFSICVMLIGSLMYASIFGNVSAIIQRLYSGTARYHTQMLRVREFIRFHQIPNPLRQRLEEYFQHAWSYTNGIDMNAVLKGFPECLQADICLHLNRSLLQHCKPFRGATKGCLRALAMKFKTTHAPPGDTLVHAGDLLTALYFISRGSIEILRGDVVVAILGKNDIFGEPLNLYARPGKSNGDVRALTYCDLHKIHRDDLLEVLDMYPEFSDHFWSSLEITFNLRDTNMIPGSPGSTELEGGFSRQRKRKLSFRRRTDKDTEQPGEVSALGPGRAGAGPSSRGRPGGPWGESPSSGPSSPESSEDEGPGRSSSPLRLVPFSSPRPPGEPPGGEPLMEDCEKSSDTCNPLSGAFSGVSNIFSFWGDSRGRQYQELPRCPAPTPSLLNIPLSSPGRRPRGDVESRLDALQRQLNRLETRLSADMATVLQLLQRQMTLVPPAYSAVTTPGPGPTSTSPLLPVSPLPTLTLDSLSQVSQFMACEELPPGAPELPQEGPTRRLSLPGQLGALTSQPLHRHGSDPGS

`CNc1nc(N2CCC(N)CC2)c2sc(-c3ccc(C(F)(F)F)cc3)cc2n1`: the IC50 (usually the concentration that inhibits the measured activity by half) in series [1] was 42 nM. The solubility (commonly the concentration that dissolves in the medium under given conditions) in series [2] is more than 200 µg/mL; in [3], 17 µg/mL (≈ 41.7 µM). Moreover, the remaining at 0.5 h, 0.1 µM in series [4] was found to be 93%. Further, the Activity entry in series [5] was “Non-toxic”; in series [7], “Non-toxic”; in series [12], 81%. For the same molecule, in series [6], the “Ratio IC50” value is reported as more than 100. Also, the AUC/dose in series [8] is reported as 7.63 min.ug/ml/(mg/kg). Besides, the Cmax (commonly the highest concentration seen after dosing) in series [9] amounted to 3690 nM. Besides, in series [10], the AUC(0-t) – broadly, the area under the concentration-time curve up to a stated or last time point – at 24 h was 78.2 µM·h. The MSD in series [11] was 7 days.
Take `CNc1nc(NC2CCNCC2)c2sc(-c3ccc(C(F)(F)F)cc3)cc2n1`: the IC50 in series [13] came out at 24 nM; in [1], 19 nM. The values for the solubility in [2] and in series [3] were 218 µg/mL (≈ 535 µM) and 147 µg/mL (≈ 361 µM), respectively. Moreover, the remaining at 0.5 h, 0.1 µM in [4] worked out at 84%. The Activity entry in [5] is recorded as “Non-toxic”; in [7], “Non-toxic”; in series [12], 99.7%. In addition, the “Ratio IC50” value in series [6] is reported as more than 100. Besides, the AUC/dose in series [8] is 4.24 min.ug/ml/(mg/kg). Also, in series [9], the peak level (Cmax) was 2470 nM. Moreover, in series [10], the AUC(0-t) at 24 h is 25 µM·h. Moreover, the MSD in series [11] came out at 12 days.
Turning to `Nc1nc(N2CCC(N)CC2)c2sc(-c3ccc(C(F)(F)F)cc3)cc2n1`, the figures for the IC50 in series [13], in series [1] and in series [17] were 33 nM, 20 nM and 6.1 µM, respectively. In addition, the solubility in series [2] and in [3] was 134 µg/mL (≈ 341 µM) each time. In [14], the chromatographic logD (in general, lipophilicity estimated from chromatographic retention) was 2.4. Also, the half-life (as a rule, how long it takes for the measured level to halve) at 0.1 µM in [15] is more than 150 min. The microsomal CLint at 0.1 µM in series [16] was less than 11.6 µL/min/mg. Also, the remaining at 0.5 h, 0.1 µM in [4] turned out to be 100%. Moreover, the Activity result is “Non-toxic” in [5] and 99.8% in series [12]. For the same molecule, the “Ratio IC50” value in series [6] is more than 100. For the same molecule, the AUC/dose in series [8] was 2.63 min.ug/ml/(mg/kg). The concentration in series [9] peaked (Cmax) at 1360 nM. This molecule also came in with an area under the curve AUC(0-t) at 24 h in [10] of 21.6 µM·h. Moreover, in series [11], the MSD turned out to be 26 days.

(Values after ChEMBL document CHEMBL3616374, “Structure-Activity Relationship Studies of Orally Active Antimalarial 2,4-Diamino-thienopyrimidines” (J Med Chem, 2015).)
